This sample holds only a part of the variants without activity.
B1: tRNA (parent)
chain: GUUCCGUUGGCGUAAUGGUAACGCGUCUCCCUCCUAAGGAGAAGACUGCGGGUUCGAGUCCCGUACGGAACG

Variants of: B1
Experiment: yeast fitness relative to wild type (ratio to wild type); higher = fitter; tRNA-Arg(CCU), competitive growth, 37 C, YPD
In short: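 The tRNA-Arg(CCU) gene variants were made by chemical synthesis with a 3% per-site mutation rate at 69 sites and inserted at the native genomic locus of Saccharomyces cerevisiae. After pooling, the strains were competed in YPD at 37°C for 24 hours in six parallel replicates. Gene amplicons from the start population and each end population were read by 100-nucleotide paired-end sequencing, and Darwinian fitness relative to wild type was taken from genotype frequency changes. Genotypes needed ≥ 100 starting reads, and estimates < 0.5 were set to 0.5.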

Variant | yeast fitness
A14G A21C G63C | 0.546
G23C G39C | 0.53
A14C C55G G68C | ≤ 0.5
A21C C33U C55A | 0.533
U8A C27A G68C | ≤ 0.5
G6A G17A G38C | 0.708
C4G C11G C55U | ≤ 0.5
A15U G17A C46U C62U | 0.865
A14G G41A A70G | 0.638
A20G C55U | 0.82
G17C C29U A37C A65C | 0.555
C27G C29G C30U | ≤ 0.5
A20C G44A G56A | 0.544
C4U U7A | 0.743
G10C A43C | 0.591
U16A C24U C33U A36U A40U G56C A57G A69C | ≤ 0.5
A21C A45G | 0.918
C5G G9A C61U | ≤ 0.5
U13A A20C A70C | ≤ 0.5
C30A A42C C66A | 0.719
G9A C29G G63A | 0.525

Variant | yeast fitness
G38C G48C G63C | 0.574
G12A G23A U35G A36G C62U A69G | ≤ 0.5
C5G U64G | 0.86
C29U A45C | 0.778
G18C C60U | ≤ 0.5
C11U C22U U54C G56C G58A | ≤ 0.5
U8A A20U A21U G25A A43U | 0.584
C22U C27G C31U G68A | ≤ 0.5
C5U U7C A40C C66U | ≤ 0.5
G18U U26A C66A A70U | 0.536
C34G G41C C49U C62A A69C | ≤ 0.5
U2C U7G A15G A45U G50A A57C | ≤ 0.5
A42G G48A | 0.863
A15C C29G C30G U47C | ≤ 0.5
C4A A20C C29A | ≤ 0.5
U54A C61G | 0.63
C4G G18A C66U | 0.524
U2A C60G | 0.666
C5U A21G A42U U54G | 0.533
A37G G44C A45C G50A C55G C66A | ≤ 0.5
C5G C11G C34U | 0.576

Variant | yeast fitness
U3A C5U A42G G52C A57G | ≤ 0.5
C27G C34U A43C A57U G58A C62G | ≤ 0.5
U8A A14C | 0.692
C22G C34A A36U | 0.656
U2C A21G | 0.975
U7G G39A C66U A69U | ≤ 0.5
U16C G51A | 0.633
A21G U32C A65U G68A | 0.63
C11A C55G | 0.535
U8C C34U | 0.728
A14G C24U A43U A65C | ≤ 0.5
U3C C46A G67A A70C | 0.556
U19C C22A G23A C34U A57C C66U A69C | ≤ 0.5
U7C G67U A70U | 0.544
C4A C33A C60A | ≤ 0.5
C4U G12C U26G C55U A69C | 0.504
C5G A21C C61A | ≤ 0.5
C11U C24G U59A C60A | ≤ 0.5
C5A G39A G44A C62G C66G | ≤ 0.5
G18C U35A A45C C62U | 0.542
A14C A15C U16C C27U C29A C34G G50C | ≤ 0.5

Variant | yeast fitness
C49G G63C A69U | 0.651
U13G G18A A20U C31G | 0.566
C27G G58C U59C G63A | ≤ 0.5
U2G G10A A15U A21C G25C | ≤ 0.5
U28C G44C G56C | 0.7
C5U A21G A42C | 0.761
A20U A21C C27A A45G | ≤ 0.5
U16C C24U C30U C66U | ≤ 0.5
A42C U47C G58C | 0.644
C24U C30G G51A C60U G67A | ≤ 0.5
C5A C11A | 0.592
G12A C46U G51A C66U | 0.615
G39U A43G | 0.811
C22G C34A A36U A42C C46G | ≤ 0.5
U13A C34A A37G | ≤ 0.5
C27A G39C A57U A70U | ≤ 0.5
C24G C66G G68C | ≤ 0.5
A42C A57U C66U | ≤ 0.5
U26A A37G C66A | ≤ 0.5
G6C U28G | 0.644
U16A C30U A45G | ≤ 0.5
